Assay results published in PMC6921677 (ACS Omega, 2019).
Where two headings read alike, the source gives them in different places.

Legend:
[1] = tested on: NIH-3T3 (mouse normal fibroblast); assay: MTT cell cytotoxicity assay, NIH-3T3; format: cell-based; details: read-out: NIH-3T3 IC50 ± S.D
Procedure, shortened: (§1)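 Cells maintained in high-glucose DMEM with 2 mM L-glutamine, 10% FBS and 1% antibiotics, passaged before 70% confluency. Seeded at 10 000/well, left overnight at 37 °C, washed, then exposed to a range of test compound concentrations for 48 h. MTT (0.5 mg/mL as added) for 4 h, formazan dissolved in DMSO, OD 570 nm. IC50 fitted from percent inhibition.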

[2] = tested on: NCI-H460 (lung cancer); assay: MTT cell cytotoxicity assay, NCI-H460; format: cell-based; details: Homo sapiens, NCI-H460, 48 h, read-out: NCI-H460 IC50 ± S.D
Procedure, shortened: as §1

[3] = tested on: CAL-27 (oral cancer); assay: MTT cell cytotoxicity assay, CAL-27; format: cell-based; details: Homo sapiens, CAL-27, 48 h, read-out: CAL-27 IC50 ± S.D
Procedure, shortened: as §1

[4] = tested on: A. baumannii (ATCC 19606); assay: crystal violet biofilm inhibition assay, A. baumannii; format: cell-based, Acinetobacter baumannii; details: for A. baumannii MBIC dose: biofilm inhibitory concentration, 24 h, crystal violet
Procedure, shortened: (§2)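 Strains cultured in tryptone soya broth or agar. Test compound twofold serially diluted (500–1 μM) in TSB and inoculated at 5 x 10^5 CFU/mL. Incubated 24 h at 37 °C. Medium discarded and wells washed with sterile water, then stained with 0.1% w/v crystal violet for 15 min. Washed and air-dried; bound dye taken up in 30% v/v acetic acid. A590 gave percent biofilm inhibition.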

[5] = tested on: S. aureus (NCTC 6571); assay: crystal violet biofilm inhibition assay, S. aureus; format: cell-based, Staphylococcus aureus; details: biofilm inhibition at 500 μM
Procedure, shortened: as §2

[6] = tested on: E. coli (ATCC 25922); assay: crystal violet biofilm inhibition assay, E. coli; format: cell-based, Escherichia coli; details: for E. coli % Inhibition ± S.D: biofilm inhibition at 250 μM; for E. coli MBIC dose: biofilm inhibitory concentration, 24 h, crystal violet
Procedure, shortened: as §2

[7] = tested on: K. pneumoniae (ATCC 13882); assay: crystal violet biofilm inhibition assay, K. pneumoniae; format: cell-based, Klebsiella pneumoniae; details: for K. pneumonia % inhibition ± S.D: biofilm inhibition at 250 μM; for K. pneumonia MBIC dose: biofilm inhibitory concentration, 24 h, crystal violet
Procedure, shortened: as §2

| SMILES | IC50 ([1]; Mus musculus, NIH3T3, 48 h) [µM] | IC50 [2] [µM] | IC50 [3] [µM] | A. baumannii % Inhibition ± S.D ([4]; biofilm inhibition at 250 μM) [%] | A. baumannii MBIC dose [4] [µM] | S. aureus % Inhibition ± S.D [5] | E. coli % Inhibition ± S.D [6] [%] | E. coli MBIC dose [6] [µM] | K. pneumonia % inhibition ± S.D [7] [%] | K. pneumonia MBIC dose [7] [µM] | IC50 ([1]; MTT, 48 h treatment, normal mouse fibroblast) [µM] | A. baumannii % Inhibition ± S.D ([4]; biofilm inhibition at 125 μM) [%] |
| --- | --- | --- | --- | --- | --- | --- | --- | --- | --- | --- | --- | --- |
| O=c1[nH]cc(F)c(=O)[nH]1 [5-fluorouracil] | > 100 | 4.54 ± 1.67 | 2.41 ± 0.89 | – | – | – | – | – | – | – | – | – |
| O.O.O.O.O=C([O-])Cc1ccccc1Nc1c(Cl)cccc1Cl.O=C([O-])Cc1ccccc1Nc1c(Cl)cccc1Cl.[K+].[K+].c1cnc2c(c1)ccc1cccnc12.c1cnc2c(c1)ccc1cccnc12 [Complex 2, [K2(phen)2(dcf)2(H2O)4]] | – | – | – | 86.158 ± 0.068 | 250 | –1.497 ± 0.288% | 72 ± 0.091 | 250 | 77.26 ± 0.063 | 250 | – | – |
| O.O.O=C([O-])Cc1ccccc1Nc1c(Cl)cccc1Cl.[Li+].c1cnc2c(c1)ccc1cccnc12 [Complex 3, [Li(phen)(H2O)2][dcf]] | – | – | – | – | 125 | 3.306 ± 0.166% | 76.22 ± 0.026 | 250 | 77.91 ± 0.062 | 250 | 135 ± 4.96 | 87.924 ± 0.073 |
